Results from ChEMBL document CHEMBL1130047, “Synthesis, structure, and antiproliferative activity of selenophenfurin, an inosine 5'-monophosphate dehydrogenase inhibitor analogue of selenazofurin” (J Med Chem, 1997).
pIC50: −log10 of the molar value.

What was measured:
[1] = system: CCRF-CEM; assay: (§1) Compound was tested for antiproliferative activity against CCRF-CEM, human acute T-lymphoblastic leukemia; assay type: functional, cell-based
How it was run: (§2)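 Suspension leukemia/lymphoma cells in exponential growth resuspended at 1 × 10⁵ cells/mL in growth medium with various compound concentrations; viability read by MTT after 96 h at 37 °C. Growth given as percentage of untreated controls; IC50 (concentration reducing viability 50%) from linear regression.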

[2] = system: ACHN; assay: Compound was tested for antiproliferative activity against ACHN, human renal adenocarcinoma; assay type: functional, cell-based
How it was run: (§3)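 Exponentially growing solid-tumour-derived cells were seeded at 5 × 10⁴ cells/mL and left to adhere for 16 h before drug addition, across a range of concentrations. Growth was expressed as % of untreated controls, and IC50 (concentration reducing cell viability by 50%) was obtained by linear regression.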

[3] = target: T1, Inosine-5'-monophosphate dehydrogenase (IMPDH) (Homo sapiens) (UniProt P20839+P12268); assay: Compound was tested for its effect on IMPDH (Inosine 5`-monophosphate dehydrogenase) activity of K562 cells in culture.; assay type: functional, cell-based; details: scale: (nM of XMP formed) hr-1
T1 sequence (P20839 whole entry, looked up, other chains not shown): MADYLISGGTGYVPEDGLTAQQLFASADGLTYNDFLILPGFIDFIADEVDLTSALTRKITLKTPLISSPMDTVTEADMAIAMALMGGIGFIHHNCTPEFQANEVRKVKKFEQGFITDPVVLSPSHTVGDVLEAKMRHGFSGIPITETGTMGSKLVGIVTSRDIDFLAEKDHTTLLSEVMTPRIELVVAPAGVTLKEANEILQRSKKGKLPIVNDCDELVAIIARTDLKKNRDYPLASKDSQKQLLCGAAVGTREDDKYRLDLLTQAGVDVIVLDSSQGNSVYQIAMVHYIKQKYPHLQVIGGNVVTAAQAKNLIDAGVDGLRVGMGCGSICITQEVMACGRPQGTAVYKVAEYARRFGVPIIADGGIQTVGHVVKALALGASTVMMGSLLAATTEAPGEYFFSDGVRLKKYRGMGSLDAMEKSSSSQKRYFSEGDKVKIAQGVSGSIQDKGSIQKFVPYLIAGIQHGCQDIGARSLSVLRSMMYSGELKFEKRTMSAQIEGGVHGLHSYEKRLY

[4] = system: L1210; assay: (§4) Compound was tested for antiproliferative activity against L1210, murine lymphocytic leukemia; assay type: functional, cell-based; details: Mus musculus; how it was run: as §2
[5] = system: K562; assay: Compound was tested for its influence on the GTP (guanosine triphosphate) ribonucleotide level in K562 cells; assay type: functional, Homo sapiens
How it was run: (§5)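 K562 cells in culture (1 × 10⁷) were incubated with 10 µM agent or saline for 2 h at 37 °C, then washed with cold saline. Extraction used cold 10% trichloroacetic acid, followed by neutralisation with 0.5 M tri-n-octylamine in freon. Nucleotides were measured by HPLC on a strong anion-exchange (SAX) column, with levels in nmol/g and % of saline control.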

[6] = system: CHO-K1; assay: Compound was tested for antiproliferative activity against CHO-K1, Chinese hamster ovary cells; assay type: functional, cell-based; details: Cricetulus griseus
How it was run: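 Solid tumor-derived adherent cells seeded at 5 × 10⁴ cells/mL in exponential growth, allowed 16 h to attach before drug addition; viability by MTT method. Growth expressed as percent of untreated controls, IC50 obtained by linear regression.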

[7] = system: MOLT-4; assay: (§6) Compound was tested for antiproliferative activity against MOLT-4, human acute T-lymphoblastic leukemia; assay type: functional, cell-based; how it was run: as §2
[8] = system: Raji; assay: Compound was tested for antiproliferative activity against Raji, human Burkitt lymphoma; assay type: functional, cell-based
How it was run: (§7)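 Exponentially growing cells were seeded at 1 × 10⁵ cells/mL in growth medium and exposed to various compound concentrations for 96 h at 37 °C. Viability was read by MTT. Growth at each concentration was taken as % of untreated controls, and IC50 (concentration reducing viability by 50%) was derived by linear regression.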

[9] = system: K562; assay: Compound was tested for its influence on the GDP (guanosine diphosphate) ribonucleotide level in K562 cells; assay type: functional, Homo sapiens; how it was run: as §5
[10] = system: K562; assay: Compound was tested for its influence on the GMP (guanosine monophosphate) ribonucleotide level in K562 cells; assay type: functional, Homo sapiens; how it was run: as §5
[11] = target: T1, Inosine-5'-monophosphate dehydrogenase (IMPDH) (Homo sapiens); assay: Compound was tested for its inhibition against IMPDH from human myelogenous leukemia K562 cells in culture.; assay type: functional, cell-based; details: concentration not given here
[12] = system: CCRF-SB; assay: (§8) Compound was tested for antiproliferative activity against CCRF-SB, human acute B-lymphoblastic leukemia; assay type: functional, cell-based; how it was run: as §2
[13] = system: WIL2-NS; assay: Compound was tested for antiproliferative activity against Wil2-NS, human splenic lymphoblastoid cells; assay type: functional, cell-based; how it was run: as §7
[14] = system: HT-29; assay: Compound was tested for antiproliferative activity against HT29, human colon adenocarcinoma; assay type: functional, cell-based; how it was run: as §3
[15] = system: HeLa; assay: Compound was tested for antiproliferative activity against HeLa, human cervix carcinoma; assay type: functional, cell-based; how it was run: as §3
[16] = system: K562; assay: (§9) Compound was tested for antiproliferative activity against K562, human erythroid leukemia; assay type: functional, cell-based; how it was run: as §2
[17] = system: 5637; assay: Compound was tested for antiproliferative activity against 5637, human bladder carcinoma cell line; assay type: functional, cell-based; how it was run: as §3
[18] = system: K562; assay: Compound was tested for its influence on the IMP (Inosine 5`-monophosphate) ribonucleotide level in K562 cells; assay type: functional, Homo sapiens
How it was run: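 K562 cells (1 × 10⁷) given 10 µM agent or saline for 2 h at 37 °C, washed in cold saline, extracted with cold 10% trichloroacetic acid, neutralized with 0.5 M tri-n-octylamine in freon; IMP measured by strong anion-exchange HPLC, reported as percent of saline control (control in nmol/g).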

[19] = system: CCRF-SB; assay: as §8; assay type: functional, cell-based; how it was run: as §7; remark: listed apart in the source
[20] = target: T1, Inosine-5'-monophosphate dehydrogenase (IMPDH) (Homo sapiens); assay: Compound was tested for its effect on IMPDH (Inosine 5`-monophosphate dehydrogenase) activity in K562 cells in culture.; assay type: functional, cell-based; details: scale: (nM of XMP formed) hr-1
[21] = target: T1, Inosine-5'-monophosphate dehydrogenase (IMPDH) (Homo sapiens); assay: (§10) Compound was tested for its inhibition against IMPDH from human myelogenous leukemia in K562 cells; assay type: functional, cell-based; details: concentration not given here
[22] = system: K562; assay: as §9; assay type: functional, cell-based; how it was run: as §7; remark: listed apart in the source
[23] = system: K562; assay: Compound was tested for its influence on the IMP (Inosine 5`-monophosphate) ribonucleotide level of K562 cells in culture; assay type: functional, Homo sapiens; how it was run: as §5
[24] = system: CHO-K1; assay: Compound was tested for antiproliferative activity against CHO-K1, Chinese hamster ovary; assay type: functional, cell-based; details: Cricetulus griseus; how it was run: as §3
[25] = system: CCRF-CEM; assay: as §1; assay type: functional, cell-based; how it was run: as §7; remark: listed apart in the source
[26] = target: T1, Inosine-5'-monophosphate dehydrogenase (IMPDH) (Homo sapiens); assay: Compound was tested for its effect on IMPDH (Inosine 5`-monophosphate dehydrogenase) activity in K562 cells; assay type: functional, cell-based; details: scale: (nM of XMP formed) hr-1
How it was run: (§11)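 Log-phase K562 cells (1 × 10⁶ cells/mL) were given 10 µM agent or saline for 2 h at 37 °C. They were then washed and lysed in Tris-HCl pH 7.4/NaCl/MgCl₂/0.5% NP-40/aprotinin, and the 13000g supernatant served as enzyme. The reaction ran 30 min at 37 °C, stopped by heating at 95 °C for 1 min. Radioactivity was trapped in KOH and counted by scintillation, giving nmol XMP/mg protein/h and % inhibition against saline.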

[27] = system: MOLT-4; assay: as §6; assay type: functional, cell-based; how it was run: as §7; remark: listed apart in the source
[28] = system: L1210; assay: as §4; assay type: functional, cell-based; details: Mus musculus; how it was run: as §7; remark: listed apart in the source
[29] = target: T1, Inosine-5'-monophosphate dehydrogenase (IMPDH) (Homo sapiens); assay: as §10; assay type: functional, cell-based; details: concentration not given here; how it was run: as §11; remark: listed apart in the source

| pIC50 [1] | pIC50 [4] | pIC50 [7] | Compound | pIC50 [2] | Control [5] | pIC50 [6] | pIC50 [8] | Control [9] | Control [10] | pIC50 [13] | pIC50 [14] | pIC50 [15] | pIC50 [17] | Control [18] | pIC50 [19] | pIC50 [22] | pIC50 [24] | pIC50 [25] | IMPDH activity [26] | pIC50 [27] | also measured |
| --- | --- | --- | --- | --- | --- | --- | --- | --- | --- | --- | --- | --- | --- | --- | --- | --- | --- | --- | --- | --- | --- |
| 5.00 | 5.54 | 5.28 | NC(=O)c1csc([C@@H]2O[C@H](CO)[C@@H](O)[C@H]2O)n1 [TIAZOFURIN] | < 4.00 | 55% | 5.19 | 5.09 | 89% | 0% | 5.24 | 4.00 | 4.00 | 4.62 | 1033% |  |  |  |  |  |  | IMPDH activity [3]: 2.07; inhibition [11]: 59%; pIC50 [12]: 5.12; pIC50 [16]: 5.60 |
| 5.46 | 5.77 | 5.54 | NC(=O)c1csc([C@@H]2O[C@H](CO)[C@@H](O)[C@H]2O)c1 | 4.10 | 60% | 4.26 | 5.06 | 66% | 0% | 5.24 | 4.40 | 4.05 | 4.77 | 703% | 5.19 | 5.64 |  |  |  |  | IMPDH activity [20]: 2.62; inhibition [21]: 52% |
|  |  |  | NC(=O)c1c[se]c([C@@H]2O[C@H](CO)[C@@H](O)[C@H]2O)n1 | 4.86 | 50% |  | 5.80 | 59% | 0% | 5.92 | 5.11 | 5.10 | 5.64 |  | 5.82 | 6.30 | 6.22 | 5.92 | 1.01 | 6.22 | Control [23]: 1043%; pIC50 [28]: 6.30; inhibition [29]: 80% |
|  |  |  | NC(=O)c1c[se]c([C@@H]2O[C@H](CO)[C@@H](O)[C@H]2O)c1 | 5.00 | 42% |  | 6.05 | 61% | 0% | 6.15 | 5.46 | 5.19 | 5.92 | 1464% | 6.05 | 6.35 | 5.54 | 6.52 | 1.06 | 6.52 | pIC50 [28]: 6.52; inhibition [29]: 76% |
